Data taken from ChEMBL document CHEMBL4190234, “Design, synthesis and anticancer activity of new monastrol analogues bearing 1,3,4-oxadiazole moiety” (Eur J Med Chem, 2017).

Key:
Assay type in all cases: functional
SNB-75 = test: Growth inhibition of human SNB75 cells at 10 uM incubated for 48 hrs by sulforhodamine B assay relative to control; conditions: SNB-75, 48 h, read-out: GI
In short: (§1)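 NCI single-dose screen: cells grown in RPMI 1640 with 5% FBS and 2 mM L-glutamine, plated at 5,000–40,000 cells/well and preincubated 24 h at 37 °C, 5% CO2. Compounds taken from DMSO stock and tested at final 10 µM for 48 h. Cells fixed with TCA, stained with 0.4% SRB, absorbance read at 515 nm. Percentage growth calculated against untreated controls; controls held DMSO at the same dilution.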

PC-3 = test: Growth inhibition of human PC3 cells at 10 uM incubated for 48 hrs by sulforhodamine B assay relative to control; conditions: PC-3, 48 h, read-out: GI
In short: (§2)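 Single-dose screen at 10 μM final: cells in RPMI 1640, 5% FBS, 2 mM L-glutamine, plated 5,000–40,000/well, preincubated 24 h at 37°C, 5% CO2; drug 48 h; adherent cells fixed with 10% TCA, suspension cells with 16% TCA; SRB stain, absorbance 515 nm; percentage growth versus untreated control, with time-zero plates.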

SK-MEL-5 = test: Growth inhibition of human SK-MEL-5 cells at 10 uM incubated for 48 hrs by sulforhodamine B assay relative to control; conditions: SK-MEL-5, 48 h, read-out: GI; in short: as §1
LOX IMVI = test: Growth inhibition of human LOXIMVI cells at 10 uM incubated for 48 hrs by sulforhodamine B assay relative to control; conditions: read-out: GI; in short: as §2
TK-10 = test: Growth inhibition of human TK10 cells at 10 uM incubated for 48 hrs by sulforhodamine B assay relative to control; conditions: TK-10, 48 h, read-out: GI; in short: as §1
MDA-MB-468 = test: Growth inhibition of human MDA-MB-468 cells at 10 uM incubated for 48 hrs by sulforhodamine B assay relative to control; conditions: MDA-MB-468, 48 h, read-out: GI; in short: as §2
SK-MEL-2 = test: Growth inhibition of human SK-MEL-2 cells at 10 uM incubated for 48 hrs by sulforhodamine B assay relative to control; conditions: SK-MEL-2, 48 h, read-out: GI; in short: as §1
U-251 = test: Growth inhibition of human U251 cells at 10 uM incubated for 48 hrs by sulforhodamine B assay relative to control; conditions: U-251, 48 h, read-out: GI; in short: as §1
DU-145 = test: Growth inhibition of human DU145 cells at 10 uM incubated for 48 hrs by sulforhodamine B assay relative to control; conditions: DU-145, 48 h, read-out: GI; in short: as §2
NCI-H460 = test: Growth inhibition of human NCI-H460 cells at 10 uM incubated for 48 hrs by sulforhodamine B assay relative to control; conditions: NCI-H460, 48 h, read-out: GI; in short: as §2
MDA-MB-435 = test: Growth inhibition of human MDA-MB-435 cells at 10 uM incubated for 48 hrs by sulforhodamine B assay relative to control; conditions: MDA-MB-435, 48 h, read-out: GI; in short: as §2
UACC-62 = test: Growth inhibition of human UACC62 cells at 10 uM incubated for 48 hrs by sulforhodamine B assay relative to control; conditions: UACC-62, 48 h, read-out: GI; in short: as §1
HCT-116 = test: Growth inhibition of human HCT116 cells at 10 uM incubated for 48 hrs by sulforhodamine B assay relative to control; conditions: HCT-116, 48 h, read-out: GI; in short: as §2
SR = test: Growth inhibition of human SR cells at 10 uM incubated for 48 hrs by sulforhodamine B assay relative to control; conditions: read-out: GI; in short: as §1
KM12 = test: Growth inhibition of human KM12 cells at 10 uM incubated for 48 hrs by sulforhodamine B assay relative to control; conditions: KM12, 48 h, read-out: GI; in short: as §2
RPMI-8226 = test: Growth inhibition of human RPMI8226 cells at 10 uM incubated for 48 hrs by sulforhodamine B assay relative to control; conditions: RPMI-8226, 48 h, read-out: GI; in short: as §2
SNB-19 = test: Growth inhibition of human SNB19 cells at 10 uM incubated for 48 hrs by sulforhodamine B assay relative to control; conditions: SNB-19, 48 h, read-out: GI; in short: as §1
HCC 2998 = test: Growth inhibition of human HCC2998 cells at 10 uM incubated for 48 hrs by sulforhodamine B assay relative to control; conditions: HCC 2998, 48 h, read-out: GI; in short: as §2
NCI/ADR-RES = test: Growth inhibition of human NCI/ADR-RES cells at 10 uM incubated for 48 hrs by sulforhodamine B assay relative to control; conditions: read-out: GI; in short: as §2
COLO 205 = test: Growth inhibition of human COLO205 cells at 10 uM incubated for 48 hrs by sulforhodamine B assay relative to control; conditions: COLO 205, 48 h, read-out: GI; in short: as §2
UACC-257 = test: Growth inhibition of human UACC257 cells at 10 uM incubated for 48 hrs by sulforhodamine B assay relative to control; conditions: UACC-257, 48 h, read-out: GI; in short: as §1
HOP-62 = test: Growth inhibition of human HOP62 cells at 10 uM incubated for 48 hrs by sulforhodamine B assay relative to control; conditions: HOP-62, 48 h, read-out: GI; in short: as §2
A498 = test: Growth inhibition of human A498 cells at 10 uM incubated for 48 hrs by sulforhodamine B assay relative to control; conditions: A498, 48 h, read-out: GI; in short: as §2
786-0 = test: Growth inhibition of human 786-0 cells at 10 uM incubated for 48 hrs by sulforhodamine B assay relative to control; conditions: 786-0, 48 h, read-out: GI; in short: as §2
K562 = test: Growth inhibition of human K562 cells at 10 uM incubated for 48 hrs by sulforhodamine B assay relative to control; conditions: K562, 48 h, read-out: GI; in short: as §2
MDA-MB-231 = test: Growth inhibition of human MDA-MB-231 cells at 10 uM incubated for 48 hrs by sulforhodamine B assay relative to control; conditions: MDA-MB-231, 48 h, read-out: GI; in short: as §2
OVCAR-5 = test: Growth inhibition of human OVCAR5 cells at 10 uM incubated for 48 hrs by sulforhodamine B assay relative to control; conditions: OVCAR-5, 48 h, read-out: GI; in short: as §2
Hs-578T = test: Growth inhibition of human Hs 578T cells at 10 uM incubated for 48 hrs by sulforhodamine B assay relative to control; conditions: read-out: GI; in short: as §2
Malme-3M = test: Growth inhibition of human MALME-3M cells at 10 uM incubated for 48 hrs by sulforhodamine B assay relative to control; conditions: read-out: GI; in short: as §2
CAKI-1 = test: Growth inhibition of human Caki1 cells at 10 uM incubated for 48 hrs by sulforhodamine B assay relative to control; conditions: CAKI-1, 48 h, read-out: GI; in short: as §2
OVCAR-4 = test: Growth inhibition of human OVCAR4 cells at 10 uM incubated for 48 hrs by sulforhodamine B assay relative to control; conditions: OVCAR-4, 48 h, read-out: GI; in short: as §2
MCF7 = test: Growth inhibition of human MCF7 cells at 10 uM incubated for 48 hrs by sulforhodamine B assay relative to control; conditions: MCF7, 48 h, read-out: GI; in short: as §2

CCOC(=O)C1=C(C)NC(SCc2nnc(-c3ccc(Cl)cc3)o2)=NC1c1ccc(OC)cc1 (stereo unspecified)
inhibition of growth at 10 µM (SNB-75): 18.9% | inhibition of growth at 10 µM (PC-3): 17.9% | inhibition of growth at 10 µM (SK-MEL-5): < 10% | inhibition of growth at 10 µM (LOX IMVI): < 10% | inhibition of growth at 10 µM (TK-10): < 10% | inhibition of growth at 10 µM (MDA-MB-468): < 10% | inhibition of growth at 10 µM (SK-MEL-2): < 10% | inhibition of growth at 10 µM (U-251): 10.1% | inhibition of growth at 10 µM (DU-145): < 10% | inhibition of growth at 10 µM (NCI-H460): < 10% | inhibition of growth at 10 µM (MDA-MB-435): < 10% | inhibition of growth at 10 µM (UACC-62): 15.3% | inhibition of growth at 10 µM (HCT-116): < 10% | inhibition of growth at 10 µM (SR): 18.1% | inhibition of growth at 10 µM (KM12): < 10% | inhibition of growth at 10 µM (RPMI-8226): 18.3% | inhibition of growth at 10 µM (SNB-19): 12.5% | inhibition of growth at 10 µM (HCC 2998): < 10% | inhibition of growth at 10 µM (NCI/ADR-RES): < 10% | inhibition of growth at 10 µM (COLO 205): < 10% | inhibition of growth at 10 µM (UACC-257): < 10% | inhibition of growth at 10 µM (HOP-62): < 10% | inhibition of growth at 10 µM (A498): < 10% | inhibition of growth at 10 µM (786-0): 18.8% | inhibition of growth at 10 µM (K562): < 10% | inhibition of growth at 10 µM (MDA-MB-231): 10.2% | inhibition of growth at 10 µM (OVCAR-5): < 10% | inhibition of growth at 10 µM (Hs-578T): < 10% | inhibition of growth at 10 µM (Malme-3M): < 10% | inhibition of growth at 10 µM (CAKI-1): 17.8% | inhibition of growth at 10 µM (OVCAR-4): < 10% | inhibition of growth at 10 µM (MCF7): < 10%

CCOC(=O)C1=C(C)NC(SCc2nnc(-c3ccc(Cl)cc3)o2)=NC1c1ccc(Br)cc1 (stereo unspecified)
inhibition of growth at 10 µM (SNB-75): 32.3% | inhibition of growth at 10 µM (PC-3): 51.2% | inhibition of growth at 10 µM (SK-MEL-5): 48.6% | inhibition of growth at 10 µM (LOX IMVI): 25.1% | inhibition of growth at 10 µM (TK-10): 20.1% | inhibition of growth at 10 µM (MDA-MB-468): 41.8% | inhibition of growth at 10 µM (SK-MEL-2): < 10% | inhibition of growth at 10 µM (U-251): 34.3% | inhibition of growth at 10 µM (DU-145): 15.7% | inhibition of growth at 10 µM (NCI-H460): 19.6% | inhibition of growth at 10 µM (MDA-MB-435): 34.9% | inhibition of growth at 10 µM (UACC-62): 44.7% | inhibition of growth at 10 µM (HCT-116): 51.4% | inhibition of growth at 10 µM (SR): 61.2% | inhibition of growth at 10 µM (KM12): 24% | inhibition of growth at 10 µM (RPMI-8226): 61.6% | inhibition of growth at 10 µM (SNB-19): 28% | inhibition of growth at 10 µM (HCC 2998): < 10% | inhibition of growth at 10 µM (NCI/ADR-RES): 32.5% | inhibition of growth at 10 µM (COLO 205): 22.4% | inhibition of growth at 10 µM (UACC-257): 27% | inhibition of growth at 10 µM (HOP-62): 13.1% | inhibition of growth at 10 µM (A498): 26.8% | inhibition of growth at 10 µM (786-0): 15.1% | inhibition of growth at 10 µM (K562): 39.3% | inhibition of growth at 10 µM (MDA-MB-231): 40.2% | inhibition of growth at 10 µM (OVCAR-5): < 10% | inhibition of growth at 10 µM (Hs-578T): 12.9% | inhibition of growth at 10 µM (Malme-3M): 16.9% | inhibition of growth at 10 µM (CAKI-1): 32.8% | inhibition of growth at 10 µM (OVCAR-4): 30.4% | inhibition of growth at 10 µM (MCF7): 55.2%

CCOC(=O)C1=C(C)NC(SCc2nnc(-c3ccc(C)cc3)o2)=NC1c1ccc(F)cc1 (stereo unspecified)
inhibition of growth at 10 µM (SNB-75): 13.8% | inhibition of growth at 10 µM (PC-3): 26.8% | inhibition of growth at 10 µM (SK-MEL-5): 14.5% | inhibition of growth at 10 µM (LOX IMVI): < 10% | inhibition of growth at 10 µM (TK-10): 28.4% | inhibition of growth at 10 µM (MDA-MB-468): 18.1% | inhibition of growth at 10 µM (SK-MEL-2): < 10% | inhibition of growth at 10 µM (U-251): 15.1% | inhibition of growth at 10 µM (DU-145): < 10% | inhibition of growth at 10 µM (NCI-H460): < 10% | inhibition of growth at 10 µM (MDA-MB-435): < 10% | inhibition of growth at 10 µM (UACC-62): 17.1% | inhibition of growth at 10 µM (HCT-116): 18.6% | inhibition of growth at 10 µM (SR): 26.5% | inhibition of growth at 10 µM (KM12): < 10% | inhibition of growth at 10 µM (RPMI-8226): 27.2% | inhibition of growth at 10 µM (SNB-19): 10.1% | inhibition of growth at 10 µM (HCC 2998): < 10% | inhibition of growth at 10 µM (NCI/ADR-RES): < 10% | inhibition of growth at 10 µM (COLO 205): < 10% | inhibition of growth at 10 µM (UACC-257): < 10% | inhibition of growth at 10 µM (HOP-62): < 10% | inhibition of growth at 10 µM (A498): < 10% | inhibition of growth at 10 µM (786-0): 20.2% | inhibition of growth at 10 µM (K562): 14.7% | inhibition of growth at 10 µM (MDA-MB-231): 14.7% | inhibition of growth at 10 µM (OVCAR-5): < 10% | inhibition of growth at 10 µM (Hs-578T): < 10% | inhibition of growth at 10 µM (Malme-3M): < 10% | inhibition of growth at 10 µM (CAKI-1): 24.7% | inhibition of growth at 10 µM (OVCAR-4): < 10% | inhibition of growth at 10 µM (MCF7): 14%
